Test: Phase I safety and tolerability: adverse events
Format: in vivo, human
Outline: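 Open-label 3+3 escalation of intravenous test compound. Each 4-week cycle was four weekly or two biweekly doses; later arms were biweekly with dexamethasone prophylaxis, or every 3 weeks. AEs were graded by NCI CTCAE v4.0, with laboratory tests, pulmonary function (entry FVC >70%, DLCOc >60%), vital signs, ECG and examination. DLT window: two cycles (8 weeks; 6 weeks for 3-weekly dosing).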

[1] = 12 mg/m^2/q2Wk expansion, worst grade G1
[2] = 12 mg/m^2/q2Wk expansion, worst grade G2
[3] = 12 mg/m^2/q2Wk expansion, worst grade G3
[4] = 12 mg/m^2/q2Wk with and without steroid, Total, all grades
[5] = 12 mg/m^2/q2Wk-steroid expansion, worst grade G1
[6] = 12 mg/m^2/q2Wk-steroid expansion, worst grade G2
[7] = 12 mg/m^2/q2Wk-steroid expansion, worst grade G3

SMILES: C#CCN(c1ccc(C(=O)N[C@@H](CCC(=O)N[C@H](CCC(=O)O)C(=O)O)C(=O)O)cc1)[C@H]1CCc2cc3nc(CO)[nH]c(=O)c3cc21 [CT900, N-[4-[2-propyn-1-yl[(6S)-4,6,7,8-tetrahydro-2-(hydroxymethyl)-4-oxo-3H-cyclopenta [g]quinazolin-6-yl]amino]benzoyl]-l-gamma-glutamyl-D-glutamic acid]
- Anemia, treatment-related [1]: 2 (8) n (%)
- Aspartate aminotransferase increased, treatment-related [1]: 3 (12) n (%)
- Chills, treatment-related [1]: 2 (8) n (%)
- Cough, treatment-related [1]: 8 (32) n (%)
- Decreased appetite, treatment-related [1]: 3 (12) n (%)
- Diarrhea, treatment-related [1]: 4 (16) n (%)
- Fatigue, treatment-related [1]: 12 (48) n (%)
- Nausea, treatment-related [1]: 8 (32) n (%)
- Pneumonitis, treatment-related [1]: 0 (0) n (%)
- Pyrexia, treatment-related [1]: 3 (12) n (%)
- Vomiting, treatment-related [1]: 4 (16) n (%)
- Anemia, treatment-related [2]: 2 (8) n (%)
- Aspartate aminotransferase increased, treatment-related [2]: 1 (4) n (%)
- Chills, treatment-related [2]: 1 (4) n (%)
- Cough, treatment-related [2]: 0 (0) n (%)
- Decreased appetite, treatment-related [2]: 0 (0) n (%)
- Diarrhea, treatment-related [2]: 1 (4) n (%)
- Fatigue, treatment-related [2]: 1 (4) n (%)
- Nausea, treatment-related [2]: 4 (16) n (%)
- Pneumonitis, treatment-related [2]: 4 (16) n (%)
- Pyrexia, treatment-related [2]: 0 (0) n (%)
- Vomiting, treatment-related [2]: 0 (0) n (%)
- Anemia, treatment-related [3]: 0 (0) n (%)
- Aspartate aminotransferase increased, treatment-related [3]: 0 (0) n (%)
- Chills, treatment-related [3]: 0 (0) n (%)
- Cough, treatment-related [3]: 0 (0) n (%)
- Decreased appetite, treatment-related [3]: 0 (0) n (%)
- Diarrhea, treatment-related [3]: 1 (4) n (%)
- Fatigue, treatment-related [3]: 0 (0) n (%)
- Nausea, treatment-related [3]: 0 (0) n (%)
- Pneumonitis, treatment-related [3]: 0 (0) n (%)
- Pyrexia, treatment-related [3]: 0 (0) n (%)
- Vomiting, treatment-related [3]: 0 (0) n (%)
- Anemia, treatment-related [4]: 8 (20) n (%)
- Aspartate aminotransferase increased, treatment-related [4]: 7 (18) n (%)
- Chills, treatment-related [4]: 4 (10) n (%)
- Cough, treatment-related [4]: 9 (23) n (%)
- Decreased appetite, treatment-related [4]: 4 (10) n (%)
- Diarrhea, treatment-related [4]: 9 (23) n (%)
- Fatigue, treatment-related [4]: 21 (53) n (%)
- Nausea, treatment-related [4]: 16 (40) n (%)
- Pneumonitis, treatment-related [4]: 8 (20) n (%)
- Pyrexia, treatment-related [4]: 7 (18) n (%)
- Vomiting, treatment-related [4]: 4 (10) n (%)
- Anemia, treatment-related [5]: 1 (6.7) n (%)
- Aspartate aminotransferase increased, treatment-related [5]: 3 (20) n (%)
- Chills, treatment-related [5]: 1 (6.7) n (%)
- Cough, treatment-related [5]: 1 (6.7) n (%)
- Decreased appetite, treatment-related [5]: 1 (6.7) n (%)
- Diarrhea, treatment-related [5]: 2 (13.3) n (%)
- Fatigue, treatment-related [5]: 6 (40) n (%)
- Nausea, treatment-related [5]: 4 (26.7) n (%)
- Pneumonitis, treatment-related [5]: 1 (6.7) n (%)
- Pyrexia, treatment-related [5]: 4 (26.7) n (%)
- Vomiting, treatment-related [5]: 0 (0) n (%)
- Anemia, treatment-related [6]: 1 (6.7) n (%)
- Aspartate aminotransferase increased, treatment-related [6]: 0 (0) n (%)
- Chills, treatment-related [6]: 0 (0) n (%)
- Cough, treatment-related [6]: 0 (0) n (%)
- Decreased appetite, treatment-related [6]: 0 (0) n (%)
- Diarrhea, treatment-related [6]: 0 (0) n (%)
- Fatigue, treatment-related [6]: 2 (13.3) n (%)
- Nausea, treatment-related [6]: 0 (0) n (%)
- Pneumonitis, treatment-related [6]: 3 (20) n (%)
- Pyrexia, treatment-related [6]: 0 (0) n (%)
- Vomiting, treatment-related [6]: 0 (0) n (%)
- Anemia, treatment-related [7]: 2 (13.3) n (%)
- Aspartate aminotransferase increased, treatment-related [7]: 0 (0) n (%)
- Chills, treatment-related [7]: 0 (0) n (%)
- Cough, treatment-related [7]: 0 (0) n (%)
- Decreased appetite, treatment-related [7]: 0 (0) n (%)
- Diarrhea, treatment-related [7]: 1 (6.7) n (%)
- Fatigue, treatment-related [7]: 0 (0) n (%)
- Nausea, treatment-related [7]: 0 (0) n (%)
- Pneumonitis, treatment-related [7]: 0 (0) n (%)
- Pyrexia, treatment-related [7]: 0 (0) n (%)
- Vomiting, treatment-related [7]: 0 (0) n (%)
- Drug-related, predominantly low-grade pneumonitis (all patients, 10/109): 9%
- Fatal pneumonitis (during the trial): no cases of fatal pneumonitis
- Recommended phase II dose/schedule (intravenous): 12 mg/m^2/q2Wk
- Drug-related NCI CTCAE ≥grade 3 events (qWk schedule 1-6 mg/m^2, 21 patients: anemia, cellulitis, pneumonitis): three

Source: PMC9623233 (Clinical Cancer Research, 2022)
